ChEMBL document CHEMBL1151920, “Synthesis and biological evaluation of penem inhibitors of bacterial signal peptidase” (Bioorg Med Chem Lett, 2009)
Converted amounts (≈) assume the structure as drawn.

Columns and labels:
Staphylococcus aureus [1] = test: Antibacterial activity against methicillin-resistant Staphylococcus aureus USA300 after 18 hrs by liquid dilution method; format: functional; details: USA300, 18 h
Staphylococcus aureus [2] = test: Antibacterial activity against Staphylococcus aureus 8325 after 18 hrs by liquid dilution method; format: functional; details: Staphylococcus aureus, 8325, 18 h
Summary of the method: (§1)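 Broth microdilution MIC. Compounds 2-fold serially diluted in cation-adjusted Mueller–Hinton broth. Bacteria grown to 10^8 cfu/mL, then inoculated at a final 5 × 10^5 cells/mL. Incubated 37 °C, 18 h. MIC taken as the lowest concentration giving no visible growth. E. coli ATCC25922 was tested in the presence of polymyxin B as permeabilizing agent.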

[3] = tested on: Staphylococcus epidermidis; test: Antibacterial activity against Staphylococcus epidermidis RP62A after 18 hrs by liquid dilution method; format: functional; summary of the method: as §1
Escherichia coli = test: Antibacterial activity against permeabilizing agent polymyxin B-treated Escherichia coli ATCC 25922 after 18 hrs by liquid dilution method; format: functional; details: ATCC 25922, 18 h; summary of the method: as §1
Signal peptidase I = Signal peptidase I (Escherichia coli K-12, UniProt P00803); test: Inhibition of Escherichia coli signal peptidase
Signal peptidase I, sequence (P00803 whole entry): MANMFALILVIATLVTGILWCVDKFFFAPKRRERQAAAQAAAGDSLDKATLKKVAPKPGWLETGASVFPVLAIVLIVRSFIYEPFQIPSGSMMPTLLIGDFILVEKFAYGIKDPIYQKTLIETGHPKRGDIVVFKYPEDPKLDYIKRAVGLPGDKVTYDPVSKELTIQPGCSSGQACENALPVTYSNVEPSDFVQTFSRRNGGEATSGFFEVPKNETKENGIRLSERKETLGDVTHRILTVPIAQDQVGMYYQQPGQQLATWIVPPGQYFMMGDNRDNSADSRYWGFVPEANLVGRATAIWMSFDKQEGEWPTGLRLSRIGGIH

Structure (SMILES) | MIC (Staphylococcus aureus [1]) | MIC (Staphylococcus aureus [2]) | MIC [3] | MIC (Escherichia coli) | IC50 (Signal peptidase I)
CCOCO[C@H](C)[C@H]1C(=O)N2C(C(=O)OCc3ccc([N+](=O)[O-])cc3)=CS[C@@H]12 | > 200 mg/L | > 200 mg/L | 50 mg/L (≈ 122 µM) | > 200 mg/L | 
CCCC(=O)O[C@H](C)[C@H]1C(=O)N2C(C(=O)OCc3ccc([N+](=O)[O-])cc3)=CS[C@@H]12 | > 200 mg/L | > 200 mg/L | 100 mg/L (≈ 238 µM) | > 200 mg/L | 
CC(C)CC(=O)O[C@H](C)[C@H]1C(=O)N2C(C(=O)OCc3ccc([N+](=O)[O-])cc3)=CS[C@@H]12 | > 200 mg/L | > 200 mg/L | 100 mg/L (≈ 230 µM) | > 200 mg/L | 
CC(C)C(=O)O[C@H](C)[C@H]1C(=O)N2C(C(=O)OCc3ccc([N+](=O)[O-])cc3)=CS[C@@H]12 | > 200 mg/L | > 200 mg/L | 50 mg/L (≈ 119 µM) | > 200 mg/L | 
C[C@@H](O)[C@H]1C(=O)N2C(C(=O)O)=CS[C@@H]12 |  |  |  |  | 0.18 µM
CC(=O)N[C@H](C(=O)O[C@H](C)[C@H]1C(=O)N2C(C(=O)OCc3ccc([N+](=O)[O-])cc3)=CS[C@@H]12)C(C)C | > 200 mg/L | > 200 mg/L | > 200 mg/L | > 200 mg/L | 
CC(=O)N[C@@H](C)C(=O)O[C@H](C)[C@H]1C(=O)N2C(C(=O)OCc3ccc([N+](=O)[O-])cc3)=CS[C@@H]12 | > 200 mg/L | > 200 mg/L | > 200 mg/L | > 200 mg/L | 
COCO[C@H](C)[C@H]1C(=O)N2C(C(=O)OCc3ccc([N+](=O)[O-])cc3)=CS[C@@H]12 | > 200 mg/L | > 200 mg/L | 50 mg/L (≈ 127 µM) | > 200 mg/L | 
CC(=O)O[C@H](C)[C@H]1C(=O)N2C(C(=O)OCc3ccc([N+](=O)[O-])cc3)=CS[C@@H]12 | > 200 mg/L | > 200 mg/L | 100 mg/L (≈ 255 µM) | > 200 mg/L | 
C[C@@H](O)[C@H]1C(=O)N2C(C(=O)OCc3ccc([N+](=O)[O-])cc3)=CS[C@@H]12 | > 200 mg/L | 200 mg/L (≈ 571 µM) | 50 mg/L (≈ 143 µM) | > 200 mg/L | 
CC(C)NC(=O)O[C@H](C)[C@H]1C(=O)N2C(C(=O)OCc3ccc([N+](=O)[O-])cc3)=CS[C@@H]12 | 100 mg/L (≈ 230 µM) | > 200 mg/L | 100 mg/L (≈ 230 µM) | > 200 mg/L | 
COCCOCO[C@H](C)[C@H]1C(=O)N2C(C(=O)OCc3ccc([N+](=O)[O-])cc3)=CS[C@@H]12 | > 200 mg/L | 200 mg/L (≈ 456 µM) | 100 mg/L (≈ 228 µM) | > 200 mg/L | 
CC[C@H](C)[C@H](NC(C)=O)C(=O)O[C@H](C)[C@H]1C(=O)N2C(C(=O)OCc3ccc([N+](=O)[O-])cc3)=CS[C@@H]12 | > 200 mg/L | > 200 mg/L | > 200 mg/L | > 200 mg/L | 
CCNC(=O)O[C@H](C)[C@H]1C(=O)N2C(C(=O)OCc3ccc([N+](=O)[O-])cc3)=CS[C@@H]12 | 100 mg/L (≈ 237 µM) | > 200 mg/L | 100 mg/L (≈ 237 µM) | > 200 mg/L | 
CC(=O)NCC(=O)O[C@H](C)[C@H]1C(=O)N2C(C(=O)OCc3ccc([N+](=O)[O-])cc3)=CS[C@@H]12 | > 200 mg/L | > 200 mg/L | > 200 mg/L | > 200 mg/L | 
CCC(=O)O[C@H](C)[C@H]1C(=O)N2C(C(=O)OCc3ccc([N+](=O)[O-])cc3)=CS[C@@H]12 | > 200 mg/L | > 200 mg/L | 100 mg/L (≈ 246 µM) | > 200 mg/L | 
